This is an account of results in ChEMBL document CHEMBL1122018, “Synthesis and orexigenic activity of some 1-methyl-4-piperidylidene-Substituted pyrrolo[2,1-g][3] benzazepine and dibenzocycloheptene derivatives” (1982).

What all share (assay type): functional
Test [1] deals with Felis catus. Put plainly: Average food consumed at the dose of 0.063 mg/kg (po) using 10 cats per dose level at 30 min (control day/ test day); 13/120.
The subject of test [2] is Felis catus. Put plainly: Average food consumed at the dose of 0.50 mg/kg (po) using 10 cats per dose level at 60 min (control day/ test day); 35/219. Particulars: dose 0.5 mg/kg. In short, it runs like this: (§1)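 Cats given test compound suspended in 1% methylcellulose, or 1% methylcellulose placebo, by gavage 30 min before a preweighed test meal. Food was offered in surplus for 3 h, and intake was found by reweighing at 30, 60 and 180 min. Ten cats per dose, each dosed no more than once weekly. Test-day intake was compared with the preceding control day by two-tailed paired t test (p < 0.05); values are mean ± SD.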

For test [3], the system named is Felis catus. Put plainly: Average food consumed at the dose of 0.25 mg/kg (po) using 10 cats per dose level at 180 min (control day/ test day); 50/239.
Test [4] relates to Felis catus. Description: Average food consumed at the dose of 0.063 mg/kg (po) using 10 cats per dose level at 60 min (control day/ test day); 22/144.
Test [5] deals with Felis catus. Put plainly: Average food consumed at the dose of 0.25 mg/kg (po) using 10 cats per dose level at 60 min (control day/ test day); 39/212. The gist of the method:
as §1

Test [6] deals with Felis catus. Description: Average food consumed at the dose of 0.063 mg/kg (po) using 10 cats per dose level at 180 min (control day/ test day); 50/190.
The subject of test [7] is Felis catus. Put plainly: Average food consumed at the dose of 0.25 mg/kg (po) using 10 cats per dose level at 30 min (control day/ test day); 38/175. The gist of the method: as §1
For test [8], the system named is Felis catus. Put plainly: Average food consumed at the dose of 0.016 mg/kg (po) using 10 cats per dose level at 30 min (control day/ test day); 21/142.
Test [9] has as its system Felis catus. Put plainly: Average food consumed at the dose of 0.016 mg/kg (po) using 10 cats per dose level at 60 min (control day/ test day); 31/168.
For test [10], the system named is Felis catus. Put plainly: Average food consumed at the dose of 0.016 mg/kg (po) using 10 cats per dose level at 180 min (control day/ test day); 45/215.
Test [11] deals with Felis catus. Description: Average food consumed at the dose of 0.50 mg/kg (po) using 10 cats per dose level at 180 min (control day/ test day); 32/234. Particulars: dose 0.5 mg/kg. The gist of the method: as §1
Test [12] relates to Felis catus. Description: Average food consumed at the dose of 0.50 mg/kg (po) using 10 cats per dose level at 30 min (control day/ test day); 39/204. Particulars: dose 0.5 mg/kg. The gist of the method:
as §1

The test system of test [13] is Felis catus. Put plainly: Average food consumed at the dose of 0.25 mg/kg (po) using 10 cats per dose level at 30 min (control day/ test day); 34/165. In short, it runs like this: as §1
Test [14] relates to Felis catus. Put plainly: Average food consumed at the dose of 0.25 mg/kg (po) using 10 cats per dose level at 60 min (control day/ test day); 35/200. In short, it runs like this: as §1
Test [15] has as its system Felis catus. Put plainly: Average food consumed at the dose of 0.063 mg/kg (po) using 10 cats per dose level at 180 min (control day/ test day); 59/195.
Test [16] deals with Felis catus. Put plainly: Average food consumed at the dose of 0.50 mg/kg (po) using 10 cats per dose level at 180 min (control day/ test day); 50/256. Particulars: dose 0.5 mg/kg. The gist of the method:
as §1

Test [17] deals with Felis catus. Description: Average food consumed at the dose of 0.016 mg/kg (po) using 10 cats per dose level at 60 min (control day/ test day); 41/160.
The subject of test [18] is Felis catus. Put plainly: Average food consumed at the dose of 0.25 mg/kg (po) using 10 cats per dose level at 180 min (control day/ test day); 45/231.
In test [19] the test system is Felis catus. Put plainly: Average food consumed at the dose of 0.016 mg/kg (po) using 10 cats per dose level at 30 min (control day/ test day); 35/118.
Test [20] has as its system Felis catus. Put plainly: Average food consumed at the dose of 0.50 mg/kg (po) using 10 cats per dose level at 60 min (control day/ test day); 50/221. Particulars: dose 0.5 mg/kg. In short, it runs like this: as §1
In test [21] the test system is Felis catus. Description: Average food consumed at the dose of 0.063 mg/kg (po) using 10 cats per dose level at 60 min (control day/ test day); 28/130.
Test [22] has as its system Felis catus. Description: Average food consumed at the dose of 0.50 mg/kg (po) using 10 cats per dose level at 30 min (control day/ test day); 47/190. Particulars: dose 0.5 mg/kg. The gist of the method:
as §1

The subject of test [23] is Felis catus. Put plainly: Average food consumed at the dose of 0.016 mg/kg (po) using 10 cats per dose level at 180 min (control day/ test day); 46/193.
Test [24] concerns Felis catus. Put plainly: Average food consumed at the dose of 0.063 mg/kg (po) using 10 cats per dose level at 30 min (control day/ test day); 14/112.
The subject of test [25] is Felis catus. Description: Average food consumed at the dose of 0.031 mg/kg (po) using 10 cats per dose level at 60 min (control day/ test day); 14/95.
In test [26] the test system is Felis catus. Put plainly: Average food consumed at the dose of 0.50 mg/kg (po) using 10 cats per dose level at 180 min (control day/ test day); 45/221. Particulars: dose 0.5 mg/kg. In short, it runs like this: as §1
Test [27] deals with Felis catus. Description: Average food consumed at the dose of 0.016 mg/kg (po) using 10 cats per dose level at 30 min (control day/ test day); 25/104.
Test [28] deals with Felis catus. Put plainly: Average food consumed at the dose of 0.031 mg/kg (po) using 10 cats per dose level at 30 min (control day/ test day); 20/75.
The subject of test [29] is Felis catus. Description: Average food consumed at the dose of 0.016 mg/kg (po) using 10 cats per dose level at 60 min (control day/ test day); 30/137.
The test system of test [30] is Felis catus. Description: Average food consumed at the dose of 0.063 mg/kg (po) using 10 cats per dose level at 180 min (control day/ test day); 26/204.
Test [31] has as its system Felis catus. Put plainly: Average food consumed at the dose of 0.063 mg/kg (po) using 10 cats per dose level at 60 min (control day/ test day); 32/138.
Test [32] deals with Felis catus. Put plainly: Average food consumed at the dose of 0.063 mg/kg (po) using 10 cats per dose level at 30 min (control day/ test day); 33/122.
The test system of test [33] is Felis catus. Put plainly: Average food consumed at the dose of 0.031 mg/kg (po) using 10 cats per dose level at 180 min (control day/ test day); 24/152.
Test [34] deals with Felis catus. Put plainly: Average food consumed at the dose of 0.016 mg/kg (po) using 10 cats per dose level at 180 min (control day/ test day); 39/190.
Test [35] relates to Felis catus. Description: Average food consumed at the dose of 0.25 mg/kg (po) using 10 cats per dose level at 60 min (control day/ test day); 26/127. The gist of the method:
as §1

The test system of test [36] is Felis catus. Description: Average food consumed at the dose of 0.25 mg/kg (po) using 10 cats per dose level at 180 min (control day/ test day); 30/170.
The test system of test [37] is Felis catus. Put plainly: Average food consumed at the dose of 0.50 mg/kg (po) using 10 cats per dose level at 30 min (control day/ test day); 38/105. Particulars: dose 0.5 mg/kg. The gist of the method: as §1
Test [38] has as its system Felis catus. Put plainly: Average food consumed at the dose of 0.50 mg/kg (po) using 10 cats per dose level at 60 min (control day/ test day); 42/155. Particulars: dose 0.5 mg/kg. In short, it runs like this:
as §1

The subject of test [39] is Felis catus. Description: Average food consumed at the dose of 0.25 mg/kg (po) using 10 cats per dose level at 30 min (control day/ test day); 20/89.

The structures appear in SMILES notation.

As for `CN1CCC(=C2c3ccccc3CCn3cccc32)CC1.O=C(O)C(=O)O`, the Average consumed in the test with Felis catus [1] amounted to 52 g; in the test on Felis catus [2] it was 137 g; in the test on Felis catus [3] it was 175 g; in the test with Felis catus [4], 74 g; in the test on Felis catus [5] it was 124 g; with Felis catus [6], 133 g. Further, the Average consumed in the test on Felis catus [7] is given as 91 g; in the test with Felis catus [8], 77 g; with Felis catus [9], 106 g; in the test on Felis catus [10] it was 159 g; with Felis catus [11], 166 g; in the test with Felis catus [12], 117 g.

With `CN1CCC(=C2c3ccccc3C=Cc3ccccc32)CC1` [CYPROHEPTADINE], the Average consumed in the test with Felis catus [13] was determined as 109 g; in the test on Felis catus [14] it was 129 g; with Felis catus [15], 134 g; with Felis catus [16], 194 g; in the test with Felis catus [17], 108 g; with Felis catus [18] it was 179 g. The Average consumed was 75 g with Felis catus [19]; 157 g with Felis catus [20]; 80 g in the test on Felis catus [21]; 135 g in the test on Felis catus [22]; 157 g in the test on Felis catus [23]; 56 g in the test on Felis catus [24].

Turning to `CN1CCC(=C2c3ccccc3CCc3ccc(C(=O)O)cc32)CC1.Cl`, the Average consumed is given as 83 g in the test with Felis catus [25]; 134 g in the test with Felis catus [26]; 97 g in the test with Felis catus [27]; 53 g in the test with Felis catus [28]; 139 g with Felis catus [29]; 174 g with Felis catus [30]. In addition, the Average consumed amounted to 118 g with Felis catus [31]; 88 g with Felis catus [32]; 126 g in the test with Felis catus [33]; 180 g in the test with Felis catus [34]; 102 g in the test on Felis catus [35]; 145 g in the test on Felis catus [36]. Moreover, the Average consumed in the test with Felis catus [37] worked out at 84 g; in the test with Felis catus [38], 102 g; in the test on Felis catus [39], 68 g.
